Three molecules from ChEMBL document CHEMBL5634114, “Galantamine-memantine hybrids for Alzheimer's disease: The influence of linker rigidity in biological activity and pharmacokinetic properties” (Eur J Med Chem, 2023) can be followed below.

By IC50 is commonly meant the concentration that inhibits the measured activity by half. What is called half-life is how long it takes for the measured level to halve. For orientation: Cmax means the highest concentration seen after dosing. For orientation: clearance means a measure of how efficiently the substance is removed, as volume per time. For orientation: Tmax means the time at which the peak concentration occurs. As a reminder, the AUC is the area under the concentration-time curve, a measure of exposure. A lower AUC goes with less exposure. The Vd is a proportionality between amount in the body and measured concentration, not a real space.

Converted amounts (≈) assume the structure as drawn.

Data set [1] concerns the target Cholinesterase (Homo sapiens, UniProt P06276). Put plainly: Inhibition of human serum BChE using butyrylthiocholine as substrate preincubated for 20 mins followed by substrate addition measured for 3 mins by Ellman's method. The class given is cell-free. A digest of the protocol: (§1)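 Ellman assay at 37 °C in 0.1 M phosphate buffer pH 8.0 with 340 µM DTNB and 0.02 U/mL enzyme (recombinant human AChE or human serum BChE). Inhibitor at increasing concentrations was preincubated with enzyme for 20 min before adding 550 µM acetylthiocholine (AChE) or butyrylthiocholine (BChE). Absorbance at 412 nm was monitored for 3 min, with a blank lacking enzyme. Triplicates; IC50 from log concentration–inhibition curves; at least two experiments.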
On the technique in general: DTNB colorimetry detects thiols as they appear.

Data set [2] is described as follows: Metabolic stability in mouse plasma assessed as half life at 2 uM incubated for 2 hrs by LC-MS/MS analysis. The class given is ADME, cell-free. A digest of the protocol:
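Compound at 2 µM final (0.5% DMSO) in prewarmed mouse plasma at 37 °C. Samples taken at 0, 5, 15, 30, 60 and 120 min were quenched in cold CH3CN with internal standard, centrifuged, diluted with water and analyzed by LC-MS/MS (MRM, positive ESI). Half-life calculated from the time course.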

A short description of data set [3]: Cmax in CD-1 mouse at 3 mg/kg, iv measured for 240 mins. The class given is ADME, organism-based. As to conditions: in vivo. A digest of the protocol:
(§2)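 Male CD1 mice (22–24 g) dosed IV at 3 mg/kg in PEG400/Tween 80/saline 10/10/80 v/v. Three animals per time point. Blood taken at 0, 5, 30, 60, 120 and 240 min. Plasma extracted with cold CH3CN plus internal standard and quantified by LC-MS/MS (MRM) against a 1 nM–10 µM calibration curve in blank plasma. Parameters were obtained by fitting the plasma concentration–time profile.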

Data set [4] is described as follows: Aqueous kinetic solubility in PBS at 250 uM incubated for 24 hrs […]. Conditions: read-out: Kinetic_solubility. The class given is physicochemical.
A short description of data set [5]: Drug concentration in brain of in CD-1 mouse at 3 mg/kg, iv measured for 240 mins. The class given is ADME, organism-based. Conditions: read-out: Ct. A digest of the protocol: (§3)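 Male CD1 mice dosed IV at 3 mg/kg in PEG400/Tween 80/saline 10/10/80. Three mice per time point. Whole brains were homogenized in 4 vol PBS:protease inhibitor (100:1), extracted with cold CH3CN plus internal standard and measured by LC-MS/MS (MRM) against a 1 nM–10 µM calibration in naïve brain homogenate. Levels were normalized per 100 mg brain/mL, with protein content checked by BCA.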

The nature of data set [6]: Half life in CD-1 mouse at 3 mg/kg, iv measured for 240 mins. The class given is ADME, organism-based. Conditions: in vivo. A digest of the protocol:
as §2

The target of data set [7] is Glutamate NMDA receptor; Grin1/Grin2a (Rattus norvegicus, UniProt P35439+Q00959). Put plainly: Inhibition of NMDA/glycine-activated rat GluN1/Glu2A expressed in xenopus laevis oocytes at -75 mV holding potential by voltage clamp method. In kind it is cell-based, Oocyte. A digest of the protocol:
(§4)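 Xenopus oocytes (stage IV–V) were injected with GluN1 plus GluN2A or GluN1 plus GluN2B cRNA (1:1) and kept 3–4 days at 18 °C. Two-electrode voltage clamp was run in saline with 2 mM CaCl2, pH 7.5. Currents were evoked by 100 µM NMDA plus 10 µM glycine, with compound co-applied at 0.01–100 µM in 10-fold steps. […] The selectivity index is the GluN1/2A IC50 divided by the GluN1/2B IC50.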

Data set [8] in a line: Drug concentration in brain of in CD-1 mouse at 3 mg/kg, iv measured for 60 mins. The class given is ADME, organism-based. As to conditions: read-out: Ct. The procedure, abridged:
as §3

Data set [9] can be described thus: Metabolic stability in mouse liver microsomes assessed as half life at 5 uM preincubated for 15 mins followed by UDPGA/D-saccharic acid lactone measured for 1 hr by LC-MS/MS analysis. The class given is ADME, Microsome. As to conditions: time 75 min. A digest of the protocol: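 Mouse liver microsomes with alamethicin and compound at 5 µM final (0.1% DMSO) in 0.1 M Tris-HCl pH 7.5, preincubated 15 min at 37 °C. UDPGA, p-saccharic acid lactone and MgCl2 were then added and incubation continued for 1 h. Samples at 0, 5, 15, 30 and 60 min were quenched in cold CH3CN with internal standard and analyzed by LC-MS/MS. A no-cofactor control was run at 0 and 60 min.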
(Liver microsomes are a subcellular fraction often used to study metabolism.)

A short description of data set [10]: Drug concentration in brain of in CD-1 mouse at 3 mg/kg, iv measured for 30 mins. In kind it is ADME, organism-based. As to conditions: read-out: Ct. The procedure, abridged:
as §3

The target in data set [11] is Acetylcholinesterase (Homo sapiens, UniProt P22303). The data set can be described thus: Inhibition of recombinant human AChE using acetylthiocholine as substrate preincubated for 20 mins followed by substrate addition measured for 3 mins by Ellman's method. The procedure, abridged:
as §1

Data set [12] in a line: Clearance in CD-1 mouse at 3 mg/kg, iv measured for 240 mins. The class given is ADME, organism-based. Conditions: in vivo. The procedure, abridged: as §2
Data set [13] can be described thus: Metabolic stability in mouse liver microsomes assessed as half life at 5 uM preincubated for 15 mins followed by NADPH/G6P/G6PDH measured for 1 hr by LC-MS/MS analysis. As to conditions: time 75 min. The class given is ADME, Microsome. A digest of the protocol: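 Mouse liver microsomes with compound at 5 µM final (0.1% DMSO) in 0.1 M Tris-HCl pH 7.5, preincubated 15 min at 37 °C. NADPH, G6P, G6PDH and MgCl2 were then added and incubation continued for 1 h. Samples at 0, 5, 15, 30 and 60 min were quenched in cold CH3CN with internal standard and analyzed by LC-MS/MS. A no-cofactor microsome control was run at 0 and 60 min.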

Data set [14] in a line: Drug concentration in brain of in CD-1 mouse at 3 mg/kg, iv measured for 120 mins. In kind it is ADME, organism-based. Conditions: read-out: Ct. A digest of the protocol:
as §3

Data set [15] is described as follows: Tmax in CD-1 mouse at 3 mg/kg, iv measured for 240 mins. In kind it is ADME, organism-based. Conditions: in vivo. The procedure, abridged: as §2
The nature of data set [16]: AUC in CD-1 mouse at 3 mg/kg, iv measured for 240 mins. In kind it is ADME, organism-based. Conditions: in vivo. A digest of the protocol: as §2
The species entered for data set [17] is Rattus norvegicus. The data set can be described thus: Selectivity index, ratio of IC50 for NMDA/glycine-activated rat GluN1/Glu2A expressed in xenopus laevis oocytes to IC50 for NMDA/glycine-activated rat GluN1/Glu2B expressed in xenopus laevis oocytes. In kind it is cell-based. The procedure, abridged:
as §4

The nature of data set [18]: Volume of distribution in CD-1 mouse at 3 mg/kg, iv measured for 240 mins. Conditions: in vivo. In kind it is ADME, organism-based. The procedure, abridged:
as §2

The target in data set [19] is Glutamate NMDA receptor; Grin1/Grin2b (Rattus norvegicus, UniProt P35439+Q00960). The data set can be described thus: Inhibition of NMDA/glycine-activated rat GluN1/Glu2B expressed in xenopus laevis oocytes at -75 mV holding potential by voltage clamp method. The class given is cell-based, Oocyte. A digest of the protocol:
as §4

Chain of Acetylcholinesterase (P22303 whole entry): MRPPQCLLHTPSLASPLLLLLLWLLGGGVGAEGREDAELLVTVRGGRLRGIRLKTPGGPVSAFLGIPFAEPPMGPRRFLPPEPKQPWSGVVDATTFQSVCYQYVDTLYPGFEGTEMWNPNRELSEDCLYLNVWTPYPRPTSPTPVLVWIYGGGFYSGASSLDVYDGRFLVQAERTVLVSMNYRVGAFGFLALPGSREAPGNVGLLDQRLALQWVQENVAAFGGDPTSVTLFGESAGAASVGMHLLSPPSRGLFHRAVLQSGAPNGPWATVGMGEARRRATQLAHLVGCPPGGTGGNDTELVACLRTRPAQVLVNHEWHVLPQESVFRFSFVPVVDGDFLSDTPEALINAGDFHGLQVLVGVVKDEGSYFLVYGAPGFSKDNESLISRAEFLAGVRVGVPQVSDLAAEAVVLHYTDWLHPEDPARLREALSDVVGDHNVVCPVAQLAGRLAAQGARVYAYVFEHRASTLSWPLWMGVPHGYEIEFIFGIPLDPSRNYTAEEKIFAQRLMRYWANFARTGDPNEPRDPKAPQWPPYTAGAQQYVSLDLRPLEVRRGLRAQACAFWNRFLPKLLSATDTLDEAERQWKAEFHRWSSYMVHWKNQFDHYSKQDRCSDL
Chain of Glutamate NMDA receptor; Grin1/Grin2b (Q00960 whole entry, other chains not shown): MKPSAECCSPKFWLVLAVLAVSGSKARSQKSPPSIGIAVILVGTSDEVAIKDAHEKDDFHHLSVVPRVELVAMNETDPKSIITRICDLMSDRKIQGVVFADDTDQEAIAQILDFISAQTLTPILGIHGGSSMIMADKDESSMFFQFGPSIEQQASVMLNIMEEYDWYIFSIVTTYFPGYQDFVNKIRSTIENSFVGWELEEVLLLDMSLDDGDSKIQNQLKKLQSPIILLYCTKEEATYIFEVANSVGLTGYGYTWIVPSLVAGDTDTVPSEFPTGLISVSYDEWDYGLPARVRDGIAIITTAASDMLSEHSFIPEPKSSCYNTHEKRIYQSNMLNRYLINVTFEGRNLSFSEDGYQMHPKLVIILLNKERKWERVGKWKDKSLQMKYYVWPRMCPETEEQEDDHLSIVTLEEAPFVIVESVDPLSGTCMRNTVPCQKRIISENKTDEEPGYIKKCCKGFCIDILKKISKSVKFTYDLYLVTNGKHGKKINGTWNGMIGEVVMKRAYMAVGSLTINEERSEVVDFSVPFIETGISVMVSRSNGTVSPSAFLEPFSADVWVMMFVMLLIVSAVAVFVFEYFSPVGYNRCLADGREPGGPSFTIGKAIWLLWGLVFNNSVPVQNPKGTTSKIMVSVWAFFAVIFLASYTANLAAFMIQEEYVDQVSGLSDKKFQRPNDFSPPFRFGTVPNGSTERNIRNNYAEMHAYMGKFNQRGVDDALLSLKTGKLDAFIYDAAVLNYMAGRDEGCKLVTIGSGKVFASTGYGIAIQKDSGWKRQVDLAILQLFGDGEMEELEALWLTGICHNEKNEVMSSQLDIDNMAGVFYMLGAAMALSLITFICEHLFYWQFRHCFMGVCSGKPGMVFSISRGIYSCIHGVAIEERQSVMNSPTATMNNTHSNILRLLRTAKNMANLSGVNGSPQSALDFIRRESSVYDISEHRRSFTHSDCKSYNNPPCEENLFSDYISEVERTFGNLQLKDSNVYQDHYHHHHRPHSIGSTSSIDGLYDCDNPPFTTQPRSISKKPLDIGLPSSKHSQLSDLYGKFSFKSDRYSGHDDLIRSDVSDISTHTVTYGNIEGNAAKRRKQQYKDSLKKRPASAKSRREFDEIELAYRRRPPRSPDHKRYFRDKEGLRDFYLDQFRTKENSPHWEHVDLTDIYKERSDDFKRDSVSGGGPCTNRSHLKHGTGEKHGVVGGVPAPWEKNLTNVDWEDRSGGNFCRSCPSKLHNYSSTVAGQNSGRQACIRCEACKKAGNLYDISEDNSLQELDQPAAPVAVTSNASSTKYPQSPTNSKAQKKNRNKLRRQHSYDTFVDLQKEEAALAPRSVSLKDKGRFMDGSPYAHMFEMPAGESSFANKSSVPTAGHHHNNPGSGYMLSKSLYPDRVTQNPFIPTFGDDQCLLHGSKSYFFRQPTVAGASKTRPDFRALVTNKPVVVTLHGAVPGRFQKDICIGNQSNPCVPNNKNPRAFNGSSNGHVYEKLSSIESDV
Chain of Glutamate NMDA receptor; Grin1/Grin2a (Q00959 whole entry, other chains not shown): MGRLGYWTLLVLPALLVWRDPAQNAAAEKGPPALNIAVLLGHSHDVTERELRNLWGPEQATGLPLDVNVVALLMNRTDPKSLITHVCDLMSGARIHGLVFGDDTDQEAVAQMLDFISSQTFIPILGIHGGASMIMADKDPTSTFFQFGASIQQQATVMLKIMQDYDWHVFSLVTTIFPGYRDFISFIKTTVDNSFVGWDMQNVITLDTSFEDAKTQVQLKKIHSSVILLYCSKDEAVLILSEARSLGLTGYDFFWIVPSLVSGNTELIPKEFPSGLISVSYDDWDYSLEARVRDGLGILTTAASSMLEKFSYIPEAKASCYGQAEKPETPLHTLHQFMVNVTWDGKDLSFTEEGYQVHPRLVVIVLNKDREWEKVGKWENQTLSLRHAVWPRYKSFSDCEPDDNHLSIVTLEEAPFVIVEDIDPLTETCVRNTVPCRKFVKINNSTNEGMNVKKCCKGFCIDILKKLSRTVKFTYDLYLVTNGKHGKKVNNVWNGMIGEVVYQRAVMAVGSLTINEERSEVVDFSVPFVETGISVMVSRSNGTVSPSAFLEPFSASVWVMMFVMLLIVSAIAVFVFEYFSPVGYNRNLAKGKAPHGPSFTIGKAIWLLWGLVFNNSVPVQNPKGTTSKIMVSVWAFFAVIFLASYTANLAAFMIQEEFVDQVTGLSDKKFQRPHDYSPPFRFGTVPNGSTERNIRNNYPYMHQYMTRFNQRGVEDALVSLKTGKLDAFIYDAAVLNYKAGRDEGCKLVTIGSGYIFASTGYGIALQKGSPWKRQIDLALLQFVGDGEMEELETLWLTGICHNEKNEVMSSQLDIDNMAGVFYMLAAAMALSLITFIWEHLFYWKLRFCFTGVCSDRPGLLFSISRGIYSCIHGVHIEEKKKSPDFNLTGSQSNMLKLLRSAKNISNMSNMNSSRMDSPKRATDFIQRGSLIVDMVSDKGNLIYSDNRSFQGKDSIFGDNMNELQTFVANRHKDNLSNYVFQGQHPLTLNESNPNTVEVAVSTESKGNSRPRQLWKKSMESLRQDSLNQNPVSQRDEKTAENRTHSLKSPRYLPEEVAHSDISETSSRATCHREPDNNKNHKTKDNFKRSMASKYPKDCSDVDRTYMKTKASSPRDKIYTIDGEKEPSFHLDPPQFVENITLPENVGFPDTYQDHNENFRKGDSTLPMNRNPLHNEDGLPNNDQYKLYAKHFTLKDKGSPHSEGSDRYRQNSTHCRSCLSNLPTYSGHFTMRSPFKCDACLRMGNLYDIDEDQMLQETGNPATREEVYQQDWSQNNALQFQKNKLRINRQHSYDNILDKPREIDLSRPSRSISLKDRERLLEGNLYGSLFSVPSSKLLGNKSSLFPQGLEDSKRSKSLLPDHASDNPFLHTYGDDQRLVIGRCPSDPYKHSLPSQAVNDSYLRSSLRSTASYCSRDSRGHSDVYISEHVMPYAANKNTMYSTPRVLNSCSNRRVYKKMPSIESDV
Chain of Cholinesterase (P06276 whole entry): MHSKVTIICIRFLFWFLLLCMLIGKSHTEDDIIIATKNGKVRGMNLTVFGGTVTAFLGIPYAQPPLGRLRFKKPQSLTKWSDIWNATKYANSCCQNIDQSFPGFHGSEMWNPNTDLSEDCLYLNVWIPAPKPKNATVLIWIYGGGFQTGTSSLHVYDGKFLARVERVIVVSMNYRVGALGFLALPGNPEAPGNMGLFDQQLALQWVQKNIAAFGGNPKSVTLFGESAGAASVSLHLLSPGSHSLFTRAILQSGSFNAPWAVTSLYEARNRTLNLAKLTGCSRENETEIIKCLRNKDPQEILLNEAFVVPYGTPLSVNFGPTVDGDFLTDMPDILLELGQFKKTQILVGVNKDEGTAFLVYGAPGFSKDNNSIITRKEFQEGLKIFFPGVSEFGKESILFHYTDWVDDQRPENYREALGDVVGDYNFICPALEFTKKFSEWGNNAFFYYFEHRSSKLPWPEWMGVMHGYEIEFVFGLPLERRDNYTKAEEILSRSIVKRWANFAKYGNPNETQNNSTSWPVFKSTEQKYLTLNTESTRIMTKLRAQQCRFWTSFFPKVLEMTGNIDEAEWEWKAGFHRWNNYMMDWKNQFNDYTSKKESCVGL

Turning to `COc1ccc2c3c1O[C@H]1C[C@@H](O)C=C[C@@]31CCN(C/C=C/CNC13CC4CC(C)(CC(C)(C4)C1)C3)C2`, the IC50 in data set [1] is 0.421 µM; in data set [7] it was 14.5 µM; in data set [11] it was 0.115 µM; in [19] it was 1.32 µM. For the same molecule, the half-life at 2 µM in data set [2] was above 2 h. For the same molecule, the peak concentration (Cmax) in [3] is 0.202 µg/mL. In [4], the solubility kinetic at 24 h, 250 µM was found to be 237 µM (≈ 120 µg/mL). In data set [5], the concentration at 4 h came to 96 ng/g. Moreover, the half-life in data set [6] amounted to 1.37 h. The concentration at 1 h in [8] came out at 256 ng/g. Moreover, the half-life at 5 µM is above 1 h in data set [9] and 0.75 h in data set [13]. The concentration at 0.5 h in data set [10] is 281 ng/g. Moreover, the clearance in [12] was 9.66 L/h/kg. The concentration at 2 h in [14] stood at 243 ng/g. Further, the time to peak (Tmax) in [15] is 5 min. Besides, the area under the curve (AUC) at 4 h in data set [16] is 0.28 µg·h/mL. The Ratio IC50 in data set [17] stood at 11. In [18], the volume of distribution (Vd) turned out to be 19 L/kg.

As for `COc1ccc2c3c1O[C@H]1C[C@@H](O)C=C[C@@]31CCN(CC#CCNC13CC4CC(C)(CC(C)(C4)C1)C3)C2`, the half-inhibitory concentration (IC50) in data set [1] was 5.08 µM; in data set [7], 11.6 µM; in data set [11] it was 0.762 µM; in [19], 15.5 µM. Moreover, the half-life at 2 µM in data set [2] is above 2 h. Further, in [4], the solubility kinetic at 24 h, 250 µM came to 230 µM (≈ 116 µg/mL). Further, the half-life at 5 µM in data set [13] was below 0.0833 h. Besides, the Ratio IC50 in data set [17] came to 0.75.

On to `COc1ccc2c3c1O[C@H]1C[C@@H](O)C=C[C@@]31CCN(CCCCNC13CC4CC(C)(CC(C)(C4)C1)C3)C2`, for which the IC50 in [1] came out at 1.77 µM; in [7], 5.74 µM; in data set [11], 1.13 µM; in data set [19] it was 1.45 µM. Also, in [2], the half-life at 2 µM stood at 1.62 h. For the same molecule, the peak level in data set [3] (Cmax) was 0.208 µg/mL. Further, the solubility kinetic at 24 h, 250 µM in data set [4] was 242 µM (≈ 123 µg/mL). In [5], the concentration at 4 h was found to be 310 ng/g. The molecule further came in with a half-life in [6] of 20.8 h. The concentration at 1 h in [8] was 115 ng/g. In addition, the half-life at 5 µM in data set [9] and in data set [13] was above 1 h each time. Besides, the concentration at 0.5 h in data set [10] was determined as 95 ng/g. This molecule also registered a clearance in data set [12] of 2.58 L/h/kg. Moreover, in data set [14], the concentration at 2 h is 70 ng/g. In addition, in [15], the time of peak concentration (Tmax) is 5 min. For the same molecule, in [16], the AUC at 4 h was 0.29 µg·h/mL. Moreover, in data set [17], the Ratio IC50 was determined as 4. Besides, in [18], the Vd worked out at 78 L/kg.
